The subject of this series is MS2 coat protein. The series can be described thus: apparent Kd, MS2 coat protein; higher = weaker binding; RNA-MaP array; FMN 200 µM where present. The procedure, abridged:
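Designs were transcribed by stalled E. coli RNA polymerase on Illumina sequencing-chip clusters. They were titrated with SNAP-549-labelled MS2 coat protein from 0.7 or 1.5 nM, doubling to 3 µM, without and then with constant ligand. Buffer: 100 mM Tris-HCl pH 7.5, 80 mM KCl, 4 mM MgCl2, BSA, DTT, yeast tRNA, Tween-20. Green signal was normalised to red-channel RNA signal and control-cluster median Fmax. Apparent Kd is the median of filtered per-cluster binding-curve fits.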

Setting [1] is: designed as: ON switch for flavin mononucleotide, no ligand.
Setting [2] is: ligand present: flavin mononucleotide, designed as: ON switch for flavin mononucleotide.
Where [3] appears, read: designed as: OFF switch for flavin mononucleotide, no ligand.
Setting [4] is: ligand present: flavin mononucleotide, designed as: OFF switch for flavin mononucleotide.

From the EternaBench riboswitch data come the findings set out here.

Take “ACAUUUAAUACAGGAUAUGUUAGUAUACAGUAGAUUGGUUAUUACACAACAACAGAAGGGUAGUACAUGAGGAUCACCCAUGUA”: the “apparent Kd” value runs as follows: under setting [1], 15.6 nM; under setting [2], 12.1 nM.

In the case of “GCCAUCGCAUGAGGAUAUGCUCCGGUUUCCGGAGCAGAAGGUAUGUCAUAUGACAUGAGGAUCACCCAUGUAGUUAAGAUGGCA”, the “apparent Kd” value worked out at 571 nM under setting [1] and 54.7 nM under setting [2].

Take “AAAAAACAUGAGGAUCACCCAUGUCUUCGGACGUGAGGAUAUGUACAGACUUCGGUCUGUACAGAAGGCAUGUCAA”: the “apparent Kd” value under setting [1] turned out to be 212 nM and the “apparent Kd” value under setting [2] stood at 25.9 nM.

As for “UGUCGGAGCAGAGGAUAUUACAUGAGGAUCACCCAUGUAUGAACGAAUAGCUGGAAACAGCAAUGUAAGAAGGCUGCUCCGACA”, the “apparent Kd” value turned out to be 6 nM under setting [3] and 10.4 nM under setting [4].

As for “GCGUACAUAUCAGGAUAUCAUAUAAUUGUUUAUCUCAGUGUAUACAUGAGGAUCACCCAUGUUCUUGAGAAGGGAUAUGUACGC”, the “apparent Kd” value reads like this: under setting [3], 8.24 nM; under setting [4], 8.68 nM.

Turning to “AAGUUAUAUACAUGAGGAUCACCCAUGUCAAAGGGAGUAAUCAGAAGGUACUAUUCAAUAAUUAGUAAGGAUAUGAAUUUUUAG”, the “apparent Kd” value by setting is: under setting [1], 39.5 nM; under setting [2], 30.6 nM.

As for “UAGAAGUCAGGAUAUGCUGCUCGUCACUUGCGUGAUGAGUAGCAGAAGGGACAUGAGGAUCACCCAUGUAAAGU”, the “apparent Kd” value came out at 52.5 nM under setting [3] and 91 nM under setting [4].

“UAACCGUGAGGAUAUACAUGAGGAUCACCCAUGUAGCAAGCUACGUAACCCACCAUAUGUAGAAGGCACUAGGU”: the “apparent Kd” value was 73.1 nM under setting [3] and 47.6 nM under setting [4].

Regarding “AAUGUUUUCAUAGGAUAUUGACUUUUAUUUAUUCAAGAAGGAUGAUAACAUGAGGAUCACCCAUGUUAAAAUGGAUUAACUAGU”, the “apparent Kd” value reads like this: under setting [3], 16.1 nM; under setting [4], 26.6 nM.

As to “AAAAACUAAGGAUAUACAUGAGGAUCACCCAUGUAAAAAAUGCAUGGGAAAACCUCAUGUAGAAGGUAGAAAAA”, the “apparent Kd” value under setting [3] is 20.6 nM and the “apparent Kd” value under setting [4] came out at 17.2 nM.

As to “AAUUAGGUCACAGGAUAUACAACAACCAAUGCUGUAGAAGGGUGACACAUUCUUUGCUGACAUGAGGAUCACCCAUGUAACCAC”, the “apparent Kd” value is, setting by setting: under setting [1], 69.3 nM; under setting [2], 11.2 nM.

For “AUGUCUCUAGGAUAUUAGCGGAUCUACAUGAGGAUCACCCAUGUCGUGUCGCAGAUGUGCUGAGAAGGAGAGCACA”, the “apparent Kd” value is 15.2 nM under setting [3] and 19 nM under setting [4].

For the sequence “GCUCUGGCAUGAGGAUAUGGUCAGCUUUGCUGACCAGAAGGCAUGUCAAUAGACAUGAGGAUCACCCAUGUAGUUAACAGAGCA”, the “apparent Kd” value under setting [1] is 538 nM and the “apparent Kd” value under setting [2] is 37.3 nM.

“UGGAUCAUCGGAGGAUAUCAUGUAUAUACAUGAGGAUCACCCAUGUCGUACGAGAGUACGGAGAUUGAGAAGGCCGAUGAUCCU”: the “apparent Kd” value was 38.8 nM under setting [1] and 14.9 nM under setting [2].

“CUUUUGUGAGGAUAUUCGUAGUAAAUGAAUAAAAUUAUUACGGAGAAGGCACAUGAGGAUCACCCAUGUUCCUC”: the “apparent Kd” value under setting [3] was determined as 42.2 nM and the “apparent Kd” value under setting [4] amounted to 343 nM.

For “GCCGUCAACGUAGGAUAUCUUCAGCCACAGCACAUUGCUGUACAUGAGGAUCACCCAUGUCCUGGAGAGAAGGACGGACGGCAG”, the “apparent Kd” value under setting [1] turned out to be 108 nM and the “apparent Kd” value under setting [2] was found to be 19.6 nM.

As to “AGCUGUGGCCGAGGAUAUCUAUCUCAUAAAACCGAAAUAUAAUCGGACAUGAGGAUCACCCAUGUAGAGAAGGCGGUCUCAGCA”, the “apparent Kd” value runs as follows: under setting [3], 27.6 nM; under setting [4], 129 nM.

For the sequence “UGGUACAUGGGAGGAUAUGGGUUGAUAACAUGAGGAUCACCCAUGUUAAAUGCCGAAAGGCAAAACUAGAAGGCCCAUGUACCU”, the “apparent Kd” value reads like this: under setting [1], 257 nM; under setting [2], 24.5 nM.

Take “CCUCCACAUUAGGAUAUCGUCACAGAAAUGUGACGAGAAGGAAUGACAUGAGGAUCACCCAUGUUAACGUGAUG”: the “apparent Kd” value is, setting by setting: under setting [3], 34.4 nM; under setting [4], 195 nM.

For the sequence “UGAUCGAGAGAUCUUAGAUUCUGGUAGGAUAUACAUAUUGUAAUAUAGACAUGAGGAUCACCCAUGUAGAAGGACUAGAGUCUA”, the “apparent Kd” value was 6.6 nM under setting [3] and 11.5 nM under setting [4].

With “CCGGAUAUGCAGGAUAUCGUAUCGGAUACGAUACGAGAAGGGUAUACAUGAGGAUCACCCAUGUGUCCUACCGG”, the “apparent Kd” value runs as follows: under setting [3], 22.8 nM; under setting [4], 31.5 nM.

“GCCAACUAAUGAGGAUAUGGCACCUUAUUGGUGCCAGAAGGCAUGUCAAUUGACAUGAGGAUCACCCAUGUAUUAUAGUUGGCG”: the “apparent Kd” value runs as follows: under setting [1], 878 nM; under setting [2], 109 nM.

Turning to “GAUUAACAUGAGGAUCACCCAUGUCGUUUUAUGGGAGGAUAUACGUGGACCGUAGUCCGCGUAGAAGGCCUAAUUG”, the “apparent Kd” value under setting [1] stood at 125 nM and the “apparent Kd” value under setting [2] is 30.4 nM.

For “CUUUUGUGAGGAUAUUAGUAGUAAAUAAAUAUAAUUACUACUGAGAAGGCACAUGAGGAUCACCCAUGUUCCUC”, the “apparent Kd” value by setting is: under setting [3], 34.1 nM; under setting [4], 186 nM.

For “GUGGCGGCCACAGGAUAUACCCGCGGUAGCCUGGUAGAAGGGUGGUCUCUCAGUCACAACAUGAGGAUCACCCAUGUAGAAAUC”, the “apparent Kd” value is, setting by setting: under setting [1], 25.8 nM; under setting [2], 35.5 nM.

Take “GGUCCUCUGGUGAGGAUAUCUACCCAGGCAGCUGGAGAGAAGGCACAUGAGGAUCACCCAUGUAGCAGAAAACC”: the “apparent Kd” value amounted to 9.98 nM under setting [3] and 17 nM under setting [4].

Consider “AGAAAGUCAGGAUAUCAGAAUAAGUCGAAAACGACUAGUAAUGAGAAGGGACAUGAGGAUCACCCAUGUAAGAA”, for which the “apparent Kd” value is, setting by setting: under setting [3], 30.6 nM; under setting [4], 37.4 nM.

On to “GUGUACGGAGGAUAUAUAUGGGCAGGCUGACCUGCAGCUUCACAUGAGGAUCACCCAUGUAGAAGGCUGUACAC”, for which the “apparent Kd” value under setting [3] turned out to be 41.9 nM and the “apparent Kd” value under setting [4] came out at 224 nM.

For the sequence “CUGUGACGGUGCGCAAGUGGACGUAGAAGGCUCACAUGAGGAUCACCCAUGUGGGCCUGCGAGUGAGAGGAUAUACGUUCGUGC”, the “apparent Kd” value reads like this: under setting [3], 5.28 nM; under setting [4], 5.56 nM.

“ACGACGAAAGUCGAACGAUGAUCGAGAAGGACAUGAGGAUCACCCAUGUUCCGUGUAACACGCAUGUAGGAUAUCGAUCAUCGA”: the “apparent Kd” value by setting is: under setting [3], 5.17 nM; under setting [4], 11.4 nM.

Regarding “UCGUUUUUUGAGGAUAUGCGACGUUUUUUCGUCGUAGAAGGCGAUACAUGAGGAUCACCCAUGUUUAUGGGCAU”, the “apparent Kd” value by setting is: under setting [3], 190 nM; under setting [4], 318 nM.

Regarding “AUAUGAGAAGCAGGAUAUGUGAAAAAAAAACAUACAGAAGGGUUUAUGGGACAACAUGAGGAUCACCCAUGUUCUCUGUGAUGA”, the “apparent Kd” value under setting [1] stood at 65.2 nM and the “apparent Kd” value under setting [2] came out at 71 nM.

As to “UGAGUAGCGAAACAACGCACAUGAGGAUCACCCAUGUCUACACAGGAUAUGCGACGCUCCAGUUAGCAGAAGGGUGAACUCAAA”, the “apparent Kd” value is, setting by setting: under setting [1], 36.4 nM; under setting [2], 89.7 nM.

With “ACACAACAUGAGGAUCACCCAUGUCAGGAUAUGCAGAACAAGAACAAGACAAGACAGAGCAGAAGGGACAACAC”, the “apparent Kd” value under setting [3] is 39.4 nM and the “apparent Kd” value under setting [4] was 35.6 nM.

For “GGGUACAUCGGAGGAUAUCAUGUAAAUACAUGAGGAUCACCCAUGUCGAUGGAGACAUCUGAGAUUGAGAAGGCCGAUGUACCG”, the “apparent Kd” value runs as follows: under setting [1], 19.4 nM; under setting [2], 6.45 nM.

Take “AUUGUAUAGGAAGGAUAUAGAAUAUUAUUUUAACAUGAGGAUCACCCAUGUAACCUUAUGUGUAGCUAGAAGGUCCAUUUGUUA”: the “apparent Kd” value by setting is: under setting [3], 248 nM; under setting [4], 302 nM.

For the sequence “CUUCGACAUGAGGAUCACCCAUGUCAGGAUAUUGUGUAUCGGGUUUUUUACGGAAAGGCAAGAAGGGAUGUGUG”, the “apparent Kd” value came to 29.7 nM under setting [3] and 24.8 nM under setting [4].

Take “AUGCUCGUGUGAGGAUAUGCCGCCGUUUCGGCUGCAGAAGGUGCUACGUUACAUGAGGAUCACCCAUGUCUCUGUUGUUUCGUG”: the “apparent Kd” value runs as follows: under setting [1], 24.4 nM; under setting [2], 25.5 nM.

“AUCAGCUCGUCAGGAUAUACGUCACUGCGUCCGCAGUGUGGUAAGAUCACAUGAGGAUCACCCAUGUAGAAGGGACGAGCUGAU”: the “apparent Kd” value came to 13.8 nM under setting [3] and 264 nM under setting [4].

For the sequence “UGUGAGUUGAUGUUAGAUAGGAGAACAUGAGGAUCACCCAUGUAGGAUAUUCAAAGACGAAGAUAGAAGAAGGACAUAGGUAUC”, the “apparent Kd” value under setting [3] turned out to be 24.8 nM and the “apparent Kd” value under setting [4] was determined as 66.2 nM.

For the sequence “UUACUAUUGGAGAAGGGUCCAUCAUAUAGAAGGACAGGAUAUCCAACAUGAGGAUCACCCAUGUGUCACCCAUAUGAGGAUCAC”, the “apparent Kd” value was determined as 41.4 nM under setting [3] and 82.2 nM under setting [4].

For “AUAUUUAUUUAGAAGGACAUGAGGAUCACCCAUGUCGCUGGGCGCGGGAAACCGUGCGCGGCCAUGUAGGAUAUAGGUAGAUAU”, the “apparent Kd” value reads like this: under setting [3], 14.4 nM; under setting [4], 12.4 nM.

Regarding “AGCUACGUUUCGUAGCAGCUAGGUGAGGAUAUUCAAUUUUUCACAUGAGGAUCACCCAUGUAUGUGAAGAAGGCGCCUAGAAAA”, the “apparent Kd” value under setting [1] turned out to be 12.3 nM and the “apparent Kd” value under setting [2] amounted to 4.98 nM.

For “AAAUAGAAUGAGGAUAUCGUAUUAUAUUUAGUACGAGAAGGCAUUACAUGAGGAUCACCCAUGUUUUGUUGGGA”, the “apparent Kd” value is, setting by setting: under setting [3], 21.8 nM; under setting [4], 57.9 nM.

For the sequence “GUUAAACAUGAGGAUCACCCAUGUAAGGAUAUGCUGCGGUCGAGAUGAAGUGAAUGCAGCAGAAGGUACAAUUG”, the “apparent Kd” value under setting [3] came out at 116 nM and the “apparent Kd” value under setting [4] was found to be 99.9 nM.

As for “GUGCAUGUGCGAACUAACCCACAUGAGGAUCACCCAUGUAGGAGAAGGGUCCGGAGGUGCCGUGGACAGGAUAUCCUACGCCUU”, the “apparent Kd” value under setting [3] was 17.5 nM and the “apparent Kd” value under setting [4] stood at 33.2 nM.

For the sequence “GGACGUCACAUUCACAUGAGGAUCACCCAUGUCAAAAGACAUGAGGAUAUGGAUCCUAAUUGGAUCCAGAAGGCAUGGACGUCC”, the “apparent Kd” value runs as follows: under setting [1], 1140 nM; under setting [2], 70.6 nM.

Turning to “UUCAGCUCGUGAGGAUAUACAUGUGCUGGAAACAGCACUAAAGAUUUCACAUGAGGAUCACCCAUGUAGAAGGCACGAGCUGAG”, the “apparent Kd” value by setting is: under setting [3], 16.2 nM; under setting [4], 39.4 nM.
